The values below come from ChEMBL document CHEMBL3393009 (J Med Chem, 2015).

Calls of active or inactive are those of the source. The rule behind the calls is not given here.

Series [1] is described as follows: Clearance in human liver microsomes. The settings on record: read-out: CLH. The format is ADME. The method, boiled down: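 Human liver microsomal clearance.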
The target in series [2] is Serine/threonine-protein kinase 26 (Homo sapiens, UniProt Q9P289). Briefly: Inhibition of human recombinant MST4 using Ser/Thr peptide 7 substrate after 60 mins by Z-Lyte assay. The method, boiled down: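 Z-Lyte FRET assay, final 2 μM Ser/Thr peptide 7, 75 μM ATP, 18 nM kinase. Buffer 50 mM HEPES (pH 7.0 for MST2, 7.5 for MST4), 10 mM MgCl2, 1 mM EGTA, 0.01% Brij-35. Stopped at 45 min (MST2) or 60 min (MST4). Excitation 400 nm, emission 445/520 ratio converted to percent phosphorylation for IC50.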

Series [3] can be described thus: Half life in dog at 5 mg/kg, po. It counts as ADME, organism-based, Canis lupus familiaris. The arrangement: dose 5 mg/kg, route oral. The settings on record: in vivo.
Series [4] is described as follows: Cmax in non-human primate at 5 mg/kg, po. It counts as ADME, organism-based. The arrangement: dose 5 mg/kg, route oral. The note with it: monkey, in vivo.
A short description of series [5]: Tmax in non-human primate at 5 mg/kg, po. The arrangement: dose 5 mg/kg, route oral. It counts as ADME, organism-based. The note with it: monkey, in vivo.
Series [6] can be described thus: Oral bioavailability in non-human primate at 5 mg/kg. It counts as ADME, organism-based. The settings on record: monkey, in vivo.
Series [7] concerns Mus musculus. The series is described as follows: Inhibition of wild type LRRK2 […] phosphorylation in BAC-transgenic C57BL/6J mouse brain at 3 to 100 mg/kg, sc measured after 90 mins post dose. It counts as functional. The note with it: dose mg/kg 3-100; route subcutaneous. The essentials:
(§1)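 Mice given compound subcutaneously in 10% NMP/20% SBECD vehicle: four-month-old C57BL/6J (wild type) or seven-month-old LRRK2 BAC-Tg G2019S. Tissues collected 90 min after dose. pS935, and pS1292 (custom antibody) in transgenic brain, read by Western blot of brain/kidney lysates against vehicle controls. Mean ± SEM.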

In series [8] the test system is Mus musculus. The series is described as follows: Effect on total LRRK2 protein level in BAC-transgenic C57BL/6J mouse kidney at 3 to 100 mg/kg, sc measured after 90 mins post dose. The format is ADME, organism-based. Also on record: dose 3-100 mg/kg, route subcutaneous. The settings on record: in vivo, 1.5 h.
Series [9] concerns Mus musculus. The series is described as follows: Inhibition of LRRK2 […] mutant […] phosphorylation in BAC-transgenic mouse at 3 to 100 mg/kg, sc measured after 90 mins post dose. The format is functional. The note with it: dose mg/kg 3-100; route subcutaneous. The method, boiled down:
as §1

For series [10], the system named is Mus musculus. The series is described as follows: Inhibition of LRRK2 […] mutant S1292 phosphorylation in BAC-transgenic mouse at 3 to 100 mg/kg, sc measured after 90 mins post dose. It counts as functional. The settings on record: dose mg/kg 3-100; route subcutaneous. The essentials: as §1
Series [11] relates to Rattus norvegicus. Briefly: Toxicity in Wistar Han rat assessed as changes in clinical chemistry parameters at 6 to 60 mg/kg, po bid for 14 days. Also on record: dose 6-60 mg/kg, route oral. The note with it: in vivo, 336 h. The format is organism-based. The method, boiled down: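 Wistar Han rats (200–300 g, 8–11 weeks) dosed by oral gavage twice daily for 14 days. Vehicle: 10% propylene glycol/20% PEG400/70% methylcellulose solution. RBC parameters, electrolytes, food consumption, body weight, clinical chemistry and urinary biomarkers recorded.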

Series [12] relates to Rattus norvegicus. The series is described as follows: fCmax in Wistar Han rat at 60 mg/kg, po bid for 14 days. The format is ADME, organism-based. Also on record: dose 60 mg/kg, route oral. The note with it: in vivo, 336 h.
Series [13] in a line: Drug coverage index, ratio fCmax in Wistar Han rat at 60 mg/kg, po bid for 14 days to IC50 for LRRK2 S395 phosphorylation in Wistar Han rat brain at 6 to 60 mg/kg, po bid for 14 days. It counts as ADME, organism-based. The settings on record: in vivo, 336 h. The essentials:
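Wistar Han rats (200–300 g, 8–11 weeks old) were dosed by oral gavage twice daily for 14 days. Vehicle was 10% propylene glycol/20% PEG400/70% 9.5% methocellulose.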

For series [14], the system named is Rattus norvegicus. The series is described as follows: fAUC in Wistar Han rat at 6 mg/kg, po bid for 14 days. The format is ADME, organism-based. The arrangement: dose 6 mg/kg, route oral. The note with it: in vivo, 336 h. The essentials: (§2)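 Wistar Han rats dosed orally twice daily in 10% propylene glycol/20% PEG400/methylcellulose vehicle. Unbound plasma exposure measured on days 1 and 11.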

The subject of series [15] is Rattus norvegicus. Briefly: fAUC in Wistar Han rat at 20 mg/kg, po bid for 14 days. It counts as ADME, organism-based. Also on record: dose 20 mg/kg, route oral. The settings on record: in vivo, 336 h. The method, boiled down:
as §2

Series [16] concerns the target T1, Tyrosine-protein kinase JAK3 (Homo sapiens) (UniProt P52333).
T1 sequence (whole entry): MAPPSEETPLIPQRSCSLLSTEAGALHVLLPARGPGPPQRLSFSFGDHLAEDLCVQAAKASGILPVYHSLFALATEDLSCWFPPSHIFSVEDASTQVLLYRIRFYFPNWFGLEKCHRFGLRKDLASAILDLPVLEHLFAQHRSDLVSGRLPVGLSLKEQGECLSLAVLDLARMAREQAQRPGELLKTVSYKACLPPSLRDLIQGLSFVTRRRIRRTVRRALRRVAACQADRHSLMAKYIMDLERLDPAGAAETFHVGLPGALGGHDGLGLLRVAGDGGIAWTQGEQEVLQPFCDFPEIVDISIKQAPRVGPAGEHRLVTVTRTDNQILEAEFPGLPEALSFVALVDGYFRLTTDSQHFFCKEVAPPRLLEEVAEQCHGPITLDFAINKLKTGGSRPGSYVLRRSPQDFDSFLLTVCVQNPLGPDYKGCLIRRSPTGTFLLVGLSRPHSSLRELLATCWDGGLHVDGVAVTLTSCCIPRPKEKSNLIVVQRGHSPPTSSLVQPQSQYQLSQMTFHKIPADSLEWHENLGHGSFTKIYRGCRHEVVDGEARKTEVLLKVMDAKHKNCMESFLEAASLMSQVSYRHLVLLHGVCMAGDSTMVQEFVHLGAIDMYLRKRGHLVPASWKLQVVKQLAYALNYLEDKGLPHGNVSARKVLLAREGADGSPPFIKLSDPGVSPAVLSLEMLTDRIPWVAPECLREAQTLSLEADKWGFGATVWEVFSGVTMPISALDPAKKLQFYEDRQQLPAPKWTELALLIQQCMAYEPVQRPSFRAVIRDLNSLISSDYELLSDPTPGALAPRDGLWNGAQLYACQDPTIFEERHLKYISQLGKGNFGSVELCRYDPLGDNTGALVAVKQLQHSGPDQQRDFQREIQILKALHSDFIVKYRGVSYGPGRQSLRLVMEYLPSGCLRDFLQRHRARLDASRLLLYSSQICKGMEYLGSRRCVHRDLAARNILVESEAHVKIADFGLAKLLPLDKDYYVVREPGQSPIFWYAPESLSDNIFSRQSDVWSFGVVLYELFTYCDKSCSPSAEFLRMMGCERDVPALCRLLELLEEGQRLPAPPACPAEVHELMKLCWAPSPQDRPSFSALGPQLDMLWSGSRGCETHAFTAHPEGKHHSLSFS
Briefly: Inhibition of JAK3 (JH1 domain-catalytic) (unknown origin) at 1 uM.

Serine/threonine-protein kinase 26, sequence (Q9P289 whole entry): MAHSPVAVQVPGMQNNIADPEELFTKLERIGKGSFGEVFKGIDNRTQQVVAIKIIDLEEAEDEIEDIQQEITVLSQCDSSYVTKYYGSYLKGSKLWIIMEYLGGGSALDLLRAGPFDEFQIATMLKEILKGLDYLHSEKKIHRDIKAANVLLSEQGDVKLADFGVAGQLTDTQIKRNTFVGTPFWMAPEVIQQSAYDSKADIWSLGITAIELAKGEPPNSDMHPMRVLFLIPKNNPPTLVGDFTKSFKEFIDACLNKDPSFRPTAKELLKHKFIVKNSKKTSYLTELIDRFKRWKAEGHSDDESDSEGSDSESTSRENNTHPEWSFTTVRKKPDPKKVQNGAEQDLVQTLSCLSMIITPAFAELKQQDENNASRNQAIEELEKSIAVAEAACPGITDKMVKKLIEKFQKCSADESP

In the case of `N#Cc1cccc(-c2c[nH]c3ncnc(N4CCOCC4)c23)c1`, the CLint scaled in [1] worked out at 36 mL/min/kg. Moreover, the IC50 in series [2] came out at 0.178 µM. In series [3], this molecule had a half-life of 0.78 h. Also, in series [4], the peak level (Cmax) was 25 ng/mL. Moreover, the Tmax in [5] turned out to be 2 h. For the same molecule, in [6], the bioavailability worked out at 3.5%. Also, the fIC50 in series [7] is 8 nM; in series [9] it was 103 nM; in series [10], 21 nM. For the same molecule, the Activity entry in series [8] and in series [11] was “Non-toxic” throughout. The molecule also came in with a fCmax in [12] of 1050 nM. The Ratio in [13] turned out to be 70. The fAUC in [14] amounted to 0.843 µM·h; in series [15], 4.14 µM·h. Further, the inhibition entry in series [16] is “inactive”.
